Reference: ChEMBL document CHEMBL3393025, “Discovery of dual leucine zipper kinase (DLK, MAP3K12) inhibitors with activity in neurodegeneration models” (J Med Chem, 2015)

Experiments:
[1] = target: Mitogen-activated protein kinase kinase kinase 9 (Homo sapiens, UniProt P80192); assay: Inhibition of MLK1 (unknown origin)
[2] = Plasma clearance in dog at 1 mg/kg, iv and 5 mg/kg, po; type: ADME, organism-based, Canis lupus familiaris
Summary of the method: (§1)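 Single-compound PK. Intravenous dose 1 mg/kg given as a 60% PEG solution. Oral dose 5 mg/kg given as an aqueous suspension in 1% methylcellulose. Plasma clearance, steady-state volume of distribution, half-life and oral bioavailability were determined from these doses.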

[3] = target: T1, Dual specificity mitogen-activated protein kinase kinase 7 (Homo sapiens, UniProt O14733); assay: Inhibition of MKK7 (unknown origin)
T1 sequence (O14733 whole entry): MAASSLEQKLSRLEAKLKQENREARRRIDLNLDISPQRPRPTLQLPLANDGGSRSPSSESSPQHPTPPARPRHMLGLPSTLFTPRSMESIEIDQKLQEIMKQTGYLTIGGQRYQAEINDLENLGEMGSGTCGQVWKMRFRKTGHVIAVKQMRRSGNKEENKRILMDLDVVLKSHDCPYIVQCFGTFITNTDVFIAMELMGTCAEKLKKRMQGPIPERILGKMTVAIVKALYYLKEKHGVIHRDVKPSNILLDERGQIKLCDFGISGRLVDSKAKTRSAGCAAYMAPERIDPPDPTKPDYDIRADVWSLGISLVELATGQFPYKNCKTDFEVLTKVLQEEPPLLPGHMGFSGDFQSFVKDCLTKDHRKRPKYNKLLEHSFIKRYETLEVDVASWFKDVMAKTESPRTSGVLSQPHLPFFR

[4] = Oral bioavailability in rat at 5 mg/kg; type: ADME, organism-based; settings: in vivo; summary of the method: as §1
[5] = Volume of distribution at steady state in rat at 1 mg/kg, iv and 5 mg/kg, po; type: ADME, organism-based; settings: in vivo, read-out: Vdss; summary of the method: as §1
[6] = (§2) Neuroprotective activity in E14.5 rat embryo DRG neurons; type: functional; settings: drg neuron
Summary of the method: (§3)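 DRG neurons freshly dissected from E14.5 rat embryos, plated at 1200−2000 cells/well on an astrocyte monolayer in DMEM/F12 with N3 supplement, 0.18% glucose and 25 ng/mL NGF. 200 μM uridine and 100 μM 5-fluorodeoxyuridine added next day. Cultured 4 days before axon degeneration assay. IC50 reported.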

[7] = tested on: DRG neuron; assay: as §2; type: functional; summary of the method: as §3
[8] = Plasma clearance in rat at 1 mg/kg, iv and 5 mg/kg, po; type: ADME, organism-based; summary of the method: as §1
[9] = Oral bioavailability in mouse at 5 mg/kg; type: ADME, organism-based; settings: in vivo; summary of the method: as §1
[10] = tested on: Mus musculus; assay: Neuroprotective activity against po dosed C57Bl/6 mouse optic nerve crush model assessed as reduction of phosphorylated c-Jun level in retina administered 30 mins prior to nerve crush injury measured after 6 hrs by MSD ELISA; type: functional, organism-based
Summary of the method: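 C57Bl/6 mice dosed orally at two dose levels (MCT suspension) or vehicle, 30 min before optic nerve crush. Retinal p-c-Jun measured 6 h post-injury by MSD ELISA, expressed relative to uncrushed vehicle controls. N = 5 vehicle, 6 per treated group. Mean ± SEM.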

[11] = target: Proto-oncogene tyrosine-protein kinase Src (Homo sapiens) (UniProt P12931); assay: Inhibition of Src (unknown origin) at 0.1 uM
Sequence of Proto-oncogene tyrosine-protein kinase Src (Homo sapiens) (P12931 2-536 limits assumed): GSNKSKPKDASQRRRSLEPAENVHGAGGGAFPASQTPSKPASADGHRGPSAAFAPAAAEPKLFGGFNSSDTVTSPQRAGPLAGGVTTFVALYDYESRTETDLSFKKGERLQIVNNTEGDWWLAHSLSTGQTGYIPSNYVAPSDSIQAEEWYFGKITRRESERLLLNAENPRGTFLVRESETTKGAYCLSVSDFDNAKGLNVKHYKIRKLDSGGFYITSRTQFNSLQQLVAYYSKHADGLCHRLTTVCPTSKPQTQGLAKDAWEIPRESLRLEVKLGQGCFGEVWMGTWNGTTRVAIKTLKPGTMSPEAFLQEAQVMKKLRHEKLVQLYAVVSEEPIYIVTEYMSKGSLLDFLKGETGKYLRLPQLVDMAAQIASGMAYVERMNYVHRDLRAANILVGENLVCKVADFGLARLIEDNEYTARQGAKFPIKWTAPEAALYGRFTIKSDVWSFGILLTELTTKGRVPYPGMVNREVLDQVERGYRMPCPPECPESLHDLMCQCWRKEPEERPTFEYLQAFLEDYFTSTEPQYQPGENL
Summary of the method: (§4)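 Kinase selectivity panel of 298 kinases, test compound at 0.1 μM, percent inhibition reported.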

[12] = tested on: T2, Receptor-type tyrosine-protein kinase FLT3 (Homo sapiens), P36888 [D835Y]; assay: Inhibition of Flt3 D835Y mutant (unknown origin) at 0.1 uM; summary of the method: as §4
T2 sequence (whole entry): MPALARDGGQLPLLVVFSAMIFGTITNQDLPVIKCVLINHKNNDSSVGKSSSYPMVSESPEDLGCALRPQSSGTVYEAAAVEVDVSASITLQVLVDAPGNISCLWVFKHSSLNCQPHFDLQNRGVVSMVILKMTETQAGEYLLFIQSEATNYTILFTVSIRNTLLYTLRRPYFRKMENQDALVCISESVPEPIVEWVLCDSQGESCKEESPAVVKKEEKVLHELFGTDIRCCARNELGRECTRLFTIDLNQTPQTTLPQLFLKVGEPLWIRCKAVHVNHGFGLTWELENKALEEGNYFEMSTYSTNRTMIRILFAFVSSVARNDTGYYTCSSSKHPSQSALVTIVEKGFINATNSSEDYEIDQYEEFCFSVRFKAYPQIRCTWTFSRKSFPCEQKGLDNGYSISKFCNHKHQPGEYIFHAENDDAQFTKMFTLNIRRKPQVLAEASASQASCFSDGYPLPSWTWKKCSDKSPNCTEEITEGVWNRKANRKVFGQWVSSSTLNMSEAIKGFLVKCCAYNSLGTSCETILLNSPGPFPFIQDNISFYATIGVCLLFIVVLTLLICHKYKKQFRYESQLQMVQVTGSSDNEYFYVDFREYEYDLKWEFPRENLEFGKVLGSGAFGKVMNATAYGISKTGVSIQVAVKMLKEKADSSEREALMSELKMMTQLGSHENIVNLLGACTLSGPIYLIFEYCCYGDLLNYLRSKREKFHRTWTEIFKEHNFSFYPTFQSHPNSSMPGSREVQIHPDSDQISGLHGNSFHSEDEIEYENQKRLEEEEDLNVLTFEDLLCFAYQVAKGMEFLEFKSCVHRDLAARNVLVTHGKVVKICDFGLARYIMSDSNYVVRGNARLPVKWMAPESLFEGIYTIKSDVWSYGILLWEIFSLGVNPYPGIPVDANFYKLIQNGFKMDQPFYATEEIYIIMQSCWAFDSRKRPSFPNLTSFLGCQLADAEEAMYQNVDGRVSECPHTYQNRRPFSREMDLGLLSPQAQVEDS

[13] = target: Mitogen-activated protein kinase 10 (Homo sapiens, UniProt P53779); assay: Inhibition of JNK3 (unknown origin)
Sequence of Mitogen-activated protein kinase 10 (P53779 whole entry): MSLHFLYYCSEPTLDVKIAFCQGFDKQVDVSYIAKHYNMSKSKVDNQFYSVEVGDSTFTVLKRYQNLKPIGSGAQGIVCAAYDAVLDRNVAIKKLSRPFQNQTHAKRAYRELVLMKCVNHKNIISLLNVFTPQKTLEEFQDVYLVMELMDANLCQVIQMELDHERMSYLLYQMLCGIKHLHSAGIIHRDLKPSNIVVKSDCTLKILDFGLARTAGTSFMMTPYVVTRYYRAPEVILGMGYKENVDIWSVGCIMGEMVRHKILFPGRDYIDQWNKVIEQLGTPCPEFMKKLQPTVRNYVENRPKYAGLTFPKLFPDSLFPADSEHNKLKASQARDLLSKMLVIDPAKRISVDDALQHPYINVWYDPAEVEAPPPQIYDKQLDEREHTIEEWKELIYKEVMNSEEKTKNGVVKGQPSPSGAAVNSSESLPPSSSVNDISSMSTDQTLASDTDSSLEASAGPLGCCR

[14] = Half life in rat at 1 mg/kg, iv and 5 mg/kg, po; type: ADME, organism-based; settings: in vivo; summary of the method: as §1
[15] = target: T3, Dual specificity mitogen-activated protein kinase kinase 4 (Homo sapiens, UniProt P45985); assay: Inhibition of MKK4 (unknown origin)
T3 sequence (P45985 whole entry): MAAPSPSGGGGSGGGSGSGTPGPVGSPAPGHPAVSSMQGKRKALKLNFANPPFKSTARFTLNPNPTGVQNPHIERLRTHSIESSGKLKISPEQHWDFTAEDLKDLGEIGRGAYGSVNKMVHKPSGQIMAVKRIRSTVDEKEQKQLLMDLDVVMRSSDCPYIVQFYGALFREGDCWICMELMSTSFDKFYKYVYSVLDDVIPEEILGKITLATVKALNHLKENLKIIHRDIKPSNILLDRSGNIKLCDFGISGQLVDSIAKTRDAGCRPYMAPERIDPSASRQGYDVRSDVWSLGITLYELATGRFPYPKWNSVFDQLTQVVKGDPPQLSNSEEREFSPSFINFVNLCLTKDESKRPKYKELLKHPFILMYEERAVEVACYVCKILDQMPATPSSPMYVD

[16] = Volume of distribution at steady state in mouse at 1 mg/kg, iv and 5 mg/kg, po; type: ADME, organism-based; settings: in vivo, read-out: Vdss; summary of the method: as §1
[17] = target: Tyrosine-protein kinase SYK (Homo sapiens) (UniProt P43405); assay: Inhibition of Syk (unknown origin) at 0.1 uM; summary of the method: as §4
[18] = target: Tyrosine-protein kinase Lck (Homo sapiens) (UniProt P06239); assay: Inhibition of LCK (unknown origin) at 0.1 uM; summary of the method: as §4
Sequence of Tyrosine-protein kinase Lck (Homo sapiens) (P06239 2-509 limits assumed): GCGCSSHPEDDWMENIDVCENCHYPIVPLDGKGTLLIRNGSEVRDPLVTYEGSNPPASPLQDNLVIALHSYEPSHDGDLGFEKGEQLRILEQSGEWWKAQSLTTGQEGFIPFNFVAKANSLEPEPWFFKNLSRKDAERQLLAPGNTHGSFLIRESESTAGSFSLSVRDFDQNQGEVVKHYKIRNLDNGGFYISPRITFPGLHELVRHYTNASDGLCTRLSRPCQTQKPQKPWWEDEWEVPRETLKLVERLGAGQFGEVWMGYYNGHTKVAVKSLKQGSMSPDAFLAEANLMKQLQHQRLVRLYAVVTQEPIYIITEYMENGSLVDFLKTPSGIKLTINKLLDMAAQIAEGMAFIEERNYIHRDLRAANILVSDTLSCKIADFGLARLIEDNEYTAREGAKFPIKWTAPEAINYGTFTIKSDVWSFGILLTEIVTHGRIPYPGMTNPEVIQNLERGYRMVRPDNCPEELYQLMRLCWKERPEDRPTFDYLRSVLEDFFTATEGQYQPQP

Sequence of Mitogen-activated protein kinase kinase kinase 9 (P80192 whole entry): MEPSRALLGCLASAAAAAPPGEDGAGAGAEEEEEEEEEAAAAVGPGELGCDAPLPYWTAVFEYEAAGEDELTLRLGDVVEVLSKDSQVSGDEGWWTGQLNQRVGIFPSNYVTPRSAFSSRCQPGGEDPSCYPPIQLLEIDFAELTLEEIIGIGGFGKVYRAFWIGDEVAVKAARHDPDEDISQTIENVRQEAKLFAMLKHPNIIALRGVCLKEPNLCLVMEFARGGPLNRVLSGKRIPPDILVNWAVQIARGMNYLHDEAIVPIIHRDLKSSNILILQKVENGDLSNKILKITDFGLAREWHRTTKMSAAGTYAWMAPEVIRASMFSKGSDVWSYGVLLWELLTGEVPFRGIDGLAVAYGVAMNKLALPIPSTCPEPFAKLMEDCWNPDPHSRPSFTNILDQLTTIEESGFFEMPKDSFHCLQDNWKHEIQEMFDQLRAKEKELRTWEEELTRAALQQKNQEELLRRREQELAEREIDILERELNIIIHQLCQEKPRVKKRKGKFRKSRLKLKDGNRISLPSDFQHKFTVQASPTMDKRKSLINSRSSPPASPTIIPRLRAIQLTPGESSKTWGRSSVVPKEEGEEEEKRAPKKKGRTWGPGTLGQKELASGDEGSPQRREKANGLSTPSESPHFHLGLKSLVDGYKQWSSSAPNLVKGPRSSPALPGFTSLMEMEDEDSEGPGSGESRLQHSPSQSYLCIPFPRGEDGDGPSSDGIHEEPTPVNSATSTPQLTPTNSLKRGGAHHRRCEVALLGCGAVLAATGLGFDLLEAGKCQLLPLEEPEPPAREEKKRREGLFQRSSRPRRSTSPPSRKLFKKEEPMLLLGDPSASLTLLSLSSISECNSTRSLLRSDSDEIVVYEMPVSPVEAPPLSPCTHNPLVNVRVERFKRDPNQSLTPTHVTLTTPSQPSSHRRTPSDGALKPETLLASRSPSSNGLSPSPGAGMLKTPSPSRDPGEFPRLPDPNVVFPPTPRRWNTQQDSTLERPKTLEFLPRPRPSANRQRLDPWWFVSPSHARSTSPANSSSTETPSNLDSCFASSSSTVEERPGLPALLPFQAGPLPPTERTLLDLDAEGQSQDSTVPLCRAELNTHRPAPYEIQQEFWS

Question: Which IC50 [1] does the source give for `N#Cc1ccnc(Nc2cc(C3CCN(C4COC4)CC3)cc(N3CCC(F)(F)C3)n2)c1` here?
Answer: 67.8 nM

Question: And the clearance [2]?
Answer: 41 mL/min/kg

Question: And the IC50 [3]?
Answer: > 5000 nM

Question: And the bioavailability [4]?
Answer: 63%

Question: What about the Vd [5] of the same molecule?
Answer: 3.7 L/kg

Question: And the IC50 [6]?
Answer: 107 nM

Question: And the Activity [7]?
Answer: Dose-dependent effect

Question: What about the clearance [8] of the same molecule?
Answer: 30 mL/min/kg

Question: And the bioavailability [9]?
Answer: 45%

Question: What about the Activity [10] of the same molecule?
Answer: Dose-dependent effect

Question: And the inhibition [11]?
Answer: > 80%

Question: And the inhibition [12]?
Answer: > 80%

Question: What about the IC50 [13] of the same molecule?
Answer: 364 nM

Question: What about the half-life [14] of the same molecule?
Answer: 1.8 h

Question: And the IC50 [15]?
Answer: > 5000 nM

Question: And the Vd [16]?
Answer: 2.5 L/kg

Question: And the inhibition [17]?
Answer: > 80%

Question: And the inhibition [18]?
Answer: > 80%
